Laboratory results published in ChEMBL document CHEMBL4715751, “Novel N-substituted indole Schiff bases as dual inhibitors of cyclooxygenase-2 and 5-lipoxygenase enzymes: Synthesis, biological activities in vitro and docking study” (Eur J Med Chem, 2016).
Activity calls are given as the source filed them. The calls are words filed in the database; no cut-off is given here.

Tests used:
BJ = assay: Cytotoxicity against human BJ cells assessed as reduction in cell viability after 72 hrs by calcein-AM staining based fluorescence analysis
Method in brief: (§1)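 Cells in DMEM with 10% FBS, 2 mmol/l L-glutamine, penicillin/streptomycin, 37 °C, 5% CO2. About 1.0×10^5 cells/ml plated, stabilized 24 h, then compounds added from DMSO stocks (final DMSO ≤0.6%), six 3-fold dilutions, top final concentration generally 50 µM. After 72 h, Calcein AM added for 1 h. Fluorescence expressed as % of DMSO controls; IC50 taken from dose-response curves. Means ±SD of three independent experiments in triplicate.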

MCF7 = assay: Cytotoxicity against human MCF7 cells assessed as reduction in cell viability after 72 hrs by calcein-AM staining based fluorescence analysis; settings: MCF7, 72 h; method in brief: as §1
HUVEC [1] = assay: Antiinflammatory activity in HUVEC assessed as reduction in TNF-alpha-induced E-selectin expression at 50 uM preincubated for 30 mins followed by TNF-alpha addition and measured after 4 hrs by ELISA; type: functional; settings: Homo sapiens, time 4.5 hrs
Method in brief: (§2)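 HUVECs seeded at 1×10^4/well and grown to confluence; indole derivatives (50 μM) added 30 min before TNFα 10 ng/ml, then 4 h further incubation. Cells fixed and E-selectin (ELAM) measured by ELISA. Parallel Calcein AM read-out monitored non-specific toxicity. Curcumin 10 μM served as positive control.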

CCRF-CEM = assay: Cytotoxicity against human CEM cells assessed as reduction in cell viability after 72 hrs by calcein-AM staining based fluorescence analysis; method in brief: as §1
HeLa = assay: Cytotoxicity against human HeLa cells assessed as reduction in cell viability after 72 hrs by calcein-AM staining based fluorescence analysis; method in brief: as §1
HUVEC [2] = assay: Cytotoxicity against HUVEC assessed as reduction in cell viability measured after 24 hrs by calcein-AM staining based fluorescence analysis; parameters: species or system Homo sapiens; settings: for Activity: human, huvec, time 24 hrs
HUVEC [3] = assay: Antiinflammatory activity in HUVEC assessed as reduction in TNF-alpha-induced E-selectin expression at 30 to 50 uM preincubated for 30 mins followed by TNF-alpha addition and measured after 4 hrs by ELISA; type: functional; settings: dose 30-50 µM, time 4.5 hrs; for Activity: Homo sapiens; method in brief: as §2
[4] = Inhibition of potato 5-LOX assessed as reduction in hydroperoxide level by EIA method; parameters: species or system Solanum tuberosum
Method in brief: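 Potato 5-LOX kit detecting hydroperoxides formed by lipoxygenation. Compounds dissolved in minimal DMSO and diluted in 0.1 M Tris HCl, pH 7.4, tested at 0.001, 1, 5, 10 μM. IC50 derived per the manufacturer's instructions, mean of two determinations.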

[5] = molecular target: T1, Prostaglandin G/H synthase 1 (Ovis aries, UniProt P05979); assay: Inhibition of ovine COX-1 assessed as appearance of oxidized TMPD level by EIA method
T1 sequence (P05979 whole entry): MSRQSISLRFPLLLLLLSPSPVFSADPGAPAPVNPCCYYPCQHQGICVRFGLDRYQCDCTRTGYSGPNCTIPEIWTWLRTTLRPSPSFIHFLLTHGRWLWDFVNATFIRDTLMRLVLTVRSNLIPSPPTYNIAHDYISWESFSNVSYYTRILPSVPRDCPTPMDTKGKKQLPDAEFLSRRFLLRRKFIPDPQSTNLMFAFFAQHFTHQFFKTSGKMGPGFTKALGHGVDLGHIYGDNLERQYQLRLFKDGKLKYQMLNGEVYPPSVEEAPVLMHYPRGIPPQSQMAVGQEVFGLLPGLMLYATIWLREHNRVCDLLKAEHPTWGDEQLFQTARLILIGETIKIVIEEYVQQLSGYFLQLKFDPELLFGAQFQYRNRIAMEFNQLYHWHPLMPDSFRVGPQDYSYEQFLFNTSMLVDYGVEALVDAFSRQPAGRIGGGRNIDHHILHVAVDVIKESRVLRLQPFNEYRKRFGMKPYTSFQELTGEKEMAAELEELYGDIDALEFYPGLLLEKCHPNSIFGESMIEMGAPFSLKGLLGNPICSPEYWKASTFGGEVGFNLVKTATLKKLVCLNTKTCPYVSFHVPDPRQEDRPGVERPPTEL

| SMILES | IC50 (BJ) | IC50 (MCF7) | Activity (HUVEC [1]) | IC50 (CCRF-CEM) | IC50 (HeLa) | Activity (HUVEC [2]) | Activity (HUVEC [3]) | IC50 [4] | IC50 [5] | inhibition (INH) (HUVEC [3]) | inhibition at 50 µM (HUVEC [1]) | IC50 (HUVEC [2]; Homo sapiens, HUVEC) |
| --- | --- | --- | --- | --- | --- | --- | --- | --- | --- | --- | --- | --- |
| O=C(Cn1cc(/C=N/n2cnnc2)c2ccccc21)Nc1ccc(O)cc1 | > 50 µM | > 50 µM | Active | > 50 µM | > 50 µM | – | – | – | – | – | – | – |
| Cc1c(/N=C/c2cn(C(=O)c3ccc(Cl)cc3)c3ccccc23)c(=O)n(-c2ccccc2)n1C | – | – | – | – | – | Non-Toxic | Active | 9.11 µM | 9.25 µM | – | – | – |
| O=C(Cn1cc(/C=N/n2cnnc2)c2ccccc21)Nc1ccccc1 | > 50 µM | > 50 µM | Active | > 50 µM | > 50 µM | – | – | – | – | – | – | – |
| COc1ccc(NC(=O)Cn2cc(/C=N/c3c(C)n(C)n(-c4ccccc4)c3=O)c3ccccc32)cc1 | 50 µM | > 50 µM | Active | 50 µM | > 50 µM | – | – | – | – | – | – | – |
| Cc1c(/N=C/c2cn(C(=O)c3ccccc3)c3ccccc23)c(=O)n(-c2ccccc2)n1C | – | – | – | – | – | Non-Toxic | Active | 7.54 µM | 7.65 µM | – | – | – |
| O=c1c(O)c(-c2ccc(O)c(O)c2)oc2cc(O)cc(O)c12 [QUERCETIN] | – | – | – | – | – | – | – | 5.96 µM | – | – | – | – |
| Cc1ccc(NC(=O)Cn2cc(/C=N/n3cnnc3)c3ccccc32)cc1 | > 50 µM | > 50 µM | Active | > 50 µM | > 50 µM | – | – | – | – | – | – | – |
| Cc1ccc(C(=O)n2cc(/C=N/n3cnnc3)c3ccccc32)cc1 | – | – | – | – | – | Non-Toxic | – | 6.54 µM | 7.89 µM | 33% | – | – |
| O=C(c1ccc(Cl)cc1)n1cc(/C=N/n2cnnc2)c2ccccc21 | – | – | – | – | – | Non-Toxic | Active | 8.11 µM | 8.65 µM | – | – | – |
| CC(=O)c1ccc(NC(=O)Cn2cc(/C=N/c3c(C)n(C)n(-c4ccccc4)c3=O)c3ccccc32)cc1 | > 50 µM | > 50 µM | Active | 42.9 µM | > 50 µM | – | – | – | – | – | – | – |
| Cc1c(/N=C/c2cn(CC(=O)Nc3ccccc3)c3ccccc23)c(=O)n(-c2ccccc2)n1C | > 50 µM | > 50 µM | Active | > 50 µM | > 50 µM | – | – | – | – | – | – | – |
| Cc1ccc(C(=O)n2cc(/C=N/c3c(C)n(C)n(-c4ccccc4)c3=O)c3ccccc32)cc1 | – | – | – | – | – | Non-Toxic | Active | 5.78 µM | 10.8 µM | – | – | – |
| CC(=O)c1ccc(NC(=O)Cn2cc(/C=N/n3cnnc3)c3ccccc32)cc1 | > 50 µM | > 50 µM | Active | > 50 µM | > 50 µM | – | – | – | – | – | – | – |
| Cc1ccc(NC(=O)Cn2cc(/C=N/c3c(C)n(C)n(-c4ccccc4)c3=O)c3ccccc32)cc1 | 49 µM | > 50 µM | Active | 42 µM | > 50 µM | – | – | – | – | – | – | – |
| Cc1c(/N=C/c2cn(Cc3ccccc3)c3ccccc23)c(=O)n(-c2ccccc2)n1C | – | – | – | – | – | Non-Toxic | Active | 5.98 µM | 11.2 µM | – | – | – |
| COc1ccc(NC(=O)Cn2cc(/C=N/n3cnnc3)c3ccccc32)cc1 | > 50 µM | > 50 µM | – | > 50 µM | > 50 µM | – | – | – | – | – | 15% | – |
| C(=N\n1cnnc1)/c1cn(Cc2ccccc2)c2ccccc12 | – | – | – | – | – | – | Active | 7.41 µM | 9.21 µM | – | – | 14.9 µM |
| CCOC(=O)c1ccc(NC(=O)Cn2cc(/C=N/c3c(C)n(C)n(-c4ccccc4)c3=O)c3ccccc32)cc1 | 50 µM | 38.1 µM | Active | 29.7 µM | 24.8 µM | – | – | – | – | – | – | – |
| Cc1c(/N=C/c2cn(CC(=O)Nc3ccc(O)cc3)c3ccccc23)c(=O)n(-c2ccccc2)n1C | 50 µM | > 50 µM | Active | > 50 µM | > 50 µM | – | – | – | – | – | – | – |
| CCOC(=O)c1ccc(NC(=O)Cn2cc(/C=N/n3cnnc3)c3ccccc32)cc1 | 31.3 µM | > 50 µM | – | > 50 µM | > 50 µM | – | – | – | – | – | 15% | – |
| Cc1c(/N=C/c2c[nH]c3ccccc23)c(=O)n(-c2ccccc2)n1C | > 50 µM | > 50 µM | Active | > 50 µM | > 50 µM | – | – | – | – | – | – | – |
| C(=N\n1cnnc1)/c1c[nH]c2ccccc12 | > 50 µM | > 50 µM | Active | > 50 µM | 9.9 µM | – | – | – | – | – | – | – |
| O=C(c1ccccc1)n1cc(/C=N/n2cnnc2)c2ccccc21 | – | – | – | – | – | Non-Toxic | Active | 6.54 µM | 10.4 µM | – | – | – |
